Data on 46 compounds can be found in ChEMBL document CHEMBL1137090, “Heterocyclic bis-cations as starting hits for design of inhibitors of the bifunctional enzyme histidine-containing protein kinase/phosphatase from Bacillus subtilis” (J Med Chem, 2004).

In test [1] the target is T1, HPr kinase/phosphorylase (Bacillus subtilis (strain 168)) (UniProt O34483).
T1 sequence (whole entry): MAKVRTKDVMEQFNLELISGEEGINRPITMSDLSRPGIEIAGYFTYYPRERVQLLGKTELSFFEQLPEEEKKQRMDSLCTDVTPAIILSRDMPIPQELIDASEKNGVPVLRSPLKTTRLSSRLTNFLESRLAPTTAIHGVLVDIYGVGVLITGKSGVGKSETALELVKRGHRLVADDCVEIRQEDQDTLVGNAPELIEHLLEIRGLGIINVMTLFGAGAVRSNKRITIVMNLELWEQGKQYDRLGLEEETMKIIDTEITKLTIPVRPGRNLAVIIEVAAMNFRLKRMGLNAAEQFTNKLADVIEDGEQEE
As to the kind of experiment: Percent inhibition of Histidine containing protein K in kinase assay with histidine containing protein at 100 uM. In a few lines: (§1)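 Single-point kinase test at 10 and 100 µM final compound. HPr(His)6 (10 µM) is phosphorylated by 100 nM B. subtilis HPrK/P(Trx-His6-S-tag) with 0.5 mM [γ-32P]ATP, 5 mM MgCl2, 2 mM FBP, 0.1% BSA, 50 mM Tris pH 8; 37 °C, 10 min. 32P incorporation measured on P81 paper by scintillation.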

Test [2] addresses T1, HPr kinase/phosphorylase (Bacillus subtilis (strain 168)). The test can be described thus: Percent inhibition of Histidine containing protein K in kinase assay with histidine containing protein at 10 uM. In a few lines:
as §1

The target is the same in test [3]. As to the kind of experiment: Percent inhibition of Histidine containing protein K/P in kinase assay. Set-up: concentration or dose not given beside the values. As to conditions: concentration not given here.
Test [4] in a line: Hill slope for the compound was measured for inhibition of Crh kinase assay.
The nature of test [5]: Hill slope for the compound was measured for inhibition of histidine containing protein kinase assay. An outline of the steps: (§2)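 B. subtilis HPrK/P(Trx-His6-S-tag) kinase, 100 nM, added last to start the reaction with 10 µM HPr(His)6 or Crh(His)6, 0.5 mM [γ-32P]ATP, 5 mM MgCl2, 2 mM FBP, 0.1% BSA, 50 mM Tris pH 8, 10% DMSO; 37 °C, 10 min. Read-out is P81 paper capture, H3PO4 washes and scintillation counting. Thirteen serial inhibitor concentrations, typically in triplicate; EC50 and Hill coefficient from nonlinear regression.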

The target in the next test is T2, HPr kinase/phosphorylase (Bacillus subtilis (strain 168), UniProt O34483).
T2 sequence (O34483 whole entry): T1 sequence (whole entry)
The test can be described thus: Inhibition of histidine containing protein in kinase assay. In a few lines: as §2

The target in test [6] is HPr kinase/phosphorylase (Bacillus subtilis) (UniProt O34483). As to the kind of experiment: Effective concentration for inhibition of HPr kinase/phosphorylase in kinase assay.
In test [7] the target is T1, HPr kinase/phosphorylase (Bacillus subtilis (strain 168)). As to the kind of experiment: Percent inhibition of Histidine containing protein K in kinase assay at 10 uM. In a few lines: as §1
The target is the same in test [8]. As to the kind of experiment: Percent inhibition of Histidine containing protein K in kinase assay at 100 uM. In a few lines: as §1

The structures appear in SMILES notation. Where only a bound is given, the exact number is not on record here.

Turning to `NC(=O)CCCCC[n+]1c(N)n(Cc2ccccc2)c2ccccc21`, the values for the inhibition in test [1] and in [2] were 11% and 3%, respectively.

`NCCCCCC[n+]1c(N)n(Cc2ccccc2)c2ccccc21`: the inhibition in test [1] was 33%; in test [2], 12%.

Regarding `Nc1cc2c(n[n+]1CCCCCCCCCCCC[n+]1nc3c(cc1N)-c1ccccc1CC3)CCc1ccccc1-2`, the inhibition in [3] is less than 5%.

For the compound `CC(C)(C)OC(=O)NCCCCCC[n+]1c(N)n(Cc2ccccc2)c2ccccc21`, the inhibition in [1] amounted to 14%; in test [2], 9%.

Consider `Nc1n(Cc2ccccc2)c2ccccc2[n+]1CCCCCCO`, for which the values for the inhibition in test [1] and in test [2] were 5% and 13%, respectively.

`Nc1ncnc2c1ncn2[C@@H]1O[C@H](COP(=O)(O)OP(=O)(O)O)[C@@H](O)[C@H]1O` [ADENOSINE DIPHOSPHATE]: the Activity came out at 1.4 in test [4] and 0.9 in test [5]. Moreover, the EC50 was found to be 4300 µM at HPr kinase/phosphorylase and 7400 µM in [6].

Regarding `Nc1n(Cc2ccccc2)c2ccccc2[n+]1CCCCCC(=O)[O-]`, the inhibition was 10% in [1] and 3% in [2].

For `Nc1n(Cc2ccccc2)c2ccccc2[n+]1CCCCCCCCCCCCN1CCOCC1`, the inhibition in test [1] was 90%; in test [2], 31%.

Take `CCCCCCCCCCCC[n+]1c(N)n(CCc2ccccc2)c2ccccc21`: the figures for the inhibition in test [1] and in test [2] were 98% and 0%, respectively.

As to `CCC[n+]1c(N)n(Cc2ccccc2)c2ccccc21`, the inhibition in test [1] came out at 14%; in test [2] it was 13%.

In turn, `Nc1sc2ccccc2[n+]1CCCCCCCCCCCC[n+]1c(N)sc2ccccc21` gave an inhibition in test [3] of less than 5%.

As to `Nc1n(Cc2ccccc2)c2ccccc2[n+]1CCCCCCCCCCCCN1C(=O)c2ccccc2C1=O`, the inhibition in test [1] was found to be 97%; in test [2], 40%.

Turning to `Nc1n(Cc2ccccc2)c2ccccc2[n+]1CCCCCCCCCCCCNCc1ccccc1`, the results for the inhibition in [1] and in test [2] were 96% and 50%, respectively.

For the compound `CCCCCCCCCCCC[n+]1c(N)n(Cc2ccccc2)c2ccccc21`, the values for the inhibition in [7] and in test [8] were 18% and 90%, respectively. Also, the Activity was determined as 6.4 in test [4] and 5.3 in test [5]. The concentration for a half-maximal effect (EC50) was 29 µM on HPr kinase/phosphorylase and 32 µM in test [6].

Consider `NCCC[n+]1c(N)n(Cc2ccccc2)c2ccccc21`, for which the values for the inhibition in test [1] and in test [2] were 24% and 18%, respectively.

As for `CNC(=O)C[n+]1c(N)n(Cc2ccccc2)c2ccccc21`, the inhibition in [1] and in test [2] was 7% in each case.

As for `NCCCCCCCCCCC[n+]1c(N)n(Cc2ccccc2)c2ccccc21`, the inhibition in test [1] turned out to be 62%; in test [2] it was 24%.

For `Nc1n(Cc2ccccc2)c2ccccc2[n+]1CCCCCCCCCCCCNC1CCCCC1`, the inhibition in [1] was found to be 93%; in test [2] it was 11%.

As to `Nc1n(Cc2ccccc2)c2ccccc2[n+]1CCCc1ccccc1`, the values for the inhibition in [1] and in [2] were 20% and 11%, respectively.

In test [3], `c1c[n+](CCCCCCCCCCCC[n+]2cc[nH]c2)c[nH]1` gave an inhibition of less than 5%.

Take `CC(C)(C)OC(=O)NCCC[n+]1c(N)n(Cc2ccccc2)c2ccccc21`: the inhibition amounted to 12% in [1] and 18% in test [2].

For `Nc1n(Cc2ccccc2)c2ccccc2[n+]1CCCCCCCCCCCO`, the inhibition in [1] was determined as 37%; in test [2], 9%.

Regarding `Cn1c(N)[n+](CCCCCCCCCCCC[n+]2c(N)n(C)c3ccccc32)c2ccccc21`, the inhibition in test [3] was determined as 64%.

`Nc1n(Cc2ccccc2)c2ccccc2[n+]1CCCCCCCCN1CCN(c2ccccc2)CC1`: the figures for the inhibition in test [1] and in test [2] were 86% and 33%, respectively.

On to `Nc1n(Cc2ccccc2)c2ccccc2[n+]1CCCCCCCC[n+]1c(N)n(Cc2ccccc2)c2ccccc21`, for which the Activity in [4] was 2.2; in [5], 1.1. For the same compound, the EC50 at HPr kinase/phosphorylase came to 20 µM; in test [6] it was 71 µM.

As to `Nc1n(Cc2ccccc2)c2ccccc2[n+]1CC(=O)Nc1ccccc1`, the results for the inhibition in test [1] and in test [2] were 16% and 13%, respectively.

For the compound `CCCCCCCCCCCC[n+]1c(N)n(Cc2ccc(Cl)cc2)c2ccccc21`, the inhibition turned out to be 21% in test [1] and 17% in [2].

Turning to `CN1CCN(CCCCCCCCCCCC[n+]2c(N)n(Cc3ccccc3)c3ccccc32)CC1`, the inhibition in test [1] is 93%; in test [2] it was 35%.

Turning to `CCCCCCCCCCCC[n+]1c(N)n(Cc2ccc(C)cc2)c2ccccc21`, the inhibition came out at 23% in test [1] and 0% in test [2].

As to `CCCCCCCCCCCC[n+]1c(N)n(Cc2ccc(OC)cc2)c2ccccc21`, the inhibition in [1] amounted to 95%; in test [2] it was 34%.

For `Nc1n(Cc2ccccc2)c2ccccc2[n+]1CC(=O)[O-]`, the inhibition in [1] stood at 3%; in [2], 2%.

Regarding `Nc1n(Cc2ccccc2)c2ccccc2[n+]1CCCCCCCCCCCCNc1ccccc1`, the values for the inhibition in test [1] and in test [2] were 96% and 46%, respectively.

As to `Nc1n(Cc2ccccc2)c2ccccc2[n+]1CCCCCCCCCCC(=O)[O-]`, the results for the inhibition in [1] and in [2] were 39% and 2%, respectively.

Consider `Nc1n(Cc2ccccc2)c2ccccc2[n+]1Cc1ccccc1`, for which the inhibition in test [1] stood at 33%; in test [2], 13%.

On to `Nc1n(Cc2ccccc2)c2ccccc2[n+]1CCCO`, for which the inhibition worked out at 6% in [1] and 4% in test [2].

As to `CCCCCCCC[n+]1c(N)n(Cc2ccccc2)c2ccccc21`, the figures for the inhibition in [1] and in [2] were 55% and 9%, respectively.

For the compound `Nc1n(Cc2ccccc2)c2ccccc2[n+]1CCCCCN1CCN(c2ccccc2)CC1`, the inhibition in test [1] turned out to be 34%; in test [2] it was 13%.

Compound `Nc1cccc[n+]1CCCCCCCCCCCC[n+]1ccccc1N` returned an inhibition in [3] of less than 5%.

As to `Nc1n(Cc2ccccc2)c2ccccc2[n+]1CCCCCNCc1ccccc1`, the inhibition in test [1] was found to be 53%; in test [2], 12%.

Take `Nc1n(Cc2ccccc2)c2ccccc2[n+]1CCCCC[n+]1c(N)n(Cc2ccccc2)c2ccccc21`: the Activity in test [4] and in [5] was 1.3 each time. Moreover, the values for the half-maximal effective concentration (EC50) (on HPr kinase/phosphorylase; in test [6]) were 93 µM and 210 µM, respectively.

Consider `CCCCCCCCCCCC[n+]1c(N)n(CCCc2ccccc2)c2ccccc21`, for which the figures for the inhibition in test [1] and in [2] were 96% and 38%, respectively.

Consider `Nc1n(Cc2ccccc2)c2ccccc2[n+]1CCCCCCCCCCCCN1CCN(c2ccccc2)CC1`, for which the inhibition in test [1] worked out at 96%; in test [2], 41%.

Consider `CCCCC[n+]1c(N)n(Cc2ccccc2)c2ccccc21`, for which the inhibition in test [1] came to 32%; in test [2], 12%.

Take `Nc1c2ccccc2cc[n+]1CCCCCCCCCCCC[n+]1ccc2ccccc2c1N`: the inhibition in test [3] is less than 5%.

Regarding `CC(C)(C)OC(=O)NCCCCCCCCCCC[n+]1c(N)n(Cc2ccccc2)c2ccccc21`, the values for the inhibition in [1] and in [2] were 96% and 14%, respectively.

Consider `CCCCCCCCCCCC[n+]1c(N)n(Cc2ccc(Cl)c(Cl)c2)c2ccccc21`, for which the results for the inhibition in test [1] and in test [2] were 51% and 9%, respectively.
